# From ChEMBL document CHEMBL1135939, “Studies on the synthesis and opioid agonistic activities of mitragynine-related indole alkaloids: discovery of opioid agonists structurally different from other opioid ligands” (J Med Chem, 2002)
# Calls of active or inactive are those of the source. The rule behind the calls is not given here.
# Legend:
# Cavia porcellus [1] = species on record: Cavia porcellus; test: % inhibition of twitch contraction in electrically stimulated guinea pig ileum preparation; type: functional
# Outline: (§1)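 Ileum from male Dunkin-Hartley guinea pigs (300–400 g) in bath at 37 °C bubbled with 95% O2/5% CO2. Tissue suitability checked with acetylcholine 3 μM. Transmural stimulation at 0.2 Hz, 0.3 ms, supramaximal voltage, isotonic recording. Cumulative concentration–response curves over 100 pM–30 μM. Twitch height measured before and after drug. Mean ± SEM from five to six animals.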
# Cavia porcellus [2] = species on record: Cavia porcellus; test: Relative inhibitory activity expressed as the percentage of the maximum inhibition by the compound against that of morphine; type: functional
# Cavia porcellus [3] = species on record: Cavia porcellus; test: % maximum inhibition is elicited when the response reaches plateau, calculated regarding electrically induced contraction in guinea pig ileum as 100%; type: functional; outline: as §1
# Mu-type opioid receptor = Mu-type opioid receptor (Cavia porcellus, UniProt P97266); test: Binding affinity using guinea pig brain membrane preparations, towards Opioid receptor mu 1 using [3H]- DAMGO as radioligand
# Outline: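 Guinea pig whole-brain (minus cerebellum) membranes in 50 mM Tris-HCl pH 7.4 with 1 nM radioligand. [3H]DPDPE incubated 2 h and [3H]DAMGO 1.5 h, both at 25 °C. Nonspecific binding defined with 1 μM naltrindole (DPDPE) or 1 μM DAMGO (DAMGO). GF/B filtration, scintillation counting. 6–9 inhibitor concentrations; Ki by Cheng–Prusoff, given as pKi. 3–5 curves, each in triplicate.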
# [4] = test system: Delta-type opioid receptor; test: Relative affinity evaluated for Opioid receptor delta 1; settings: Cavia porcellus
# Outline: (§2)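 From displacement Ki values in guinea pig brain membranes for μ ([3H]DAMGO), δ ([3H]DPDPE) and κ ([3H]U-69593) sites. Ka = 1/Ki. Relative affinity (%) = Ka for the subtype / (Kaμ + Kaδ + Kaκ).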
# [5] = molecular target: Mu-type opioid receptor (Cavia porcellus) (UniProt P97266); test: Relative affinity evaluated for Opioid receptor mu 1; outline: as §2
# Cavia porcellus [6] = species on record: Cavia porcellus; test: Relative potency expressed as the percentage of the pD2 value against that of morphine; type: functional
# Cavia porcellus [7] = species on record: Cavia porcellus; test: activity evaluated by its ability to inhibit the electrically induced twitch contraction in guinea pig ileum, which is reversed by naloxone (300 nM); type: functional; outline: as §1
# Cavia porcellus [8] = species on record: Cavia porcellus; test: % maximum inhibition is elicited when the response reaches plateau, calculated regarding electrically induced contraction in guinea pig ileum as 100% (P < 0.001); type: functional; outline: as §1
# [9] = molecular target: Kappa-type opioid receptor (Cavia porcellus, UniProt P41144); test: Binding affinity using guinea pig brain membrane preparations, towards Opioid receptor kappa 1 using [3H]- U-69,593 as radioligand
# Cavia porcellus [10] = species on record: Cavia porcellus; test: activity evaluated by its ability to inhibit the electrically induced twitch contraction in guinea pig ileum, which is reversed by naloxone (300 nM)(P < 0.01); type: functional; outline: as §1
# Cavia porcellus [11] = species on record: Cavia porcellus; test: % maximum inhibition is elicited when the response reaches plateau, calculated regarding electrically induced contraction in guinea pig ileum as 100%; non specific; type: functional; outline: as §1
# Cavia porcellus [12] = species on record: Cavia porcellus; test: Relative inhibitory activity expressed as the percentage of the maximum inhibition by the compound against that of morphine; non specific; type: functional
# Cavia porcellus [13] = species on record: Cavia porcellus; test: activity evaluated by its ability to inhibit the electrically induced twitch contraction in guinea pig ileum, which is reversed by naloxone (300 nM); non specific; type: functional; outline: as §1
# Cavia porcellus [14] = species on record: Cavia porcellus; test: Relative potency expressed as the percentage of the pD2 value against that of morphine; non specific; type: functional
# Cavia porcellus [15] = species on record: Cavia porcellus; test: % maximum inhibition is elicited when the response reaches plateau, calculated regarding electrically induced contraction in guinea pig ileum as 100%(P < 0.01); type: functional; outline: as §1
# Cavia porcellus [16] = species on record: Cavia porcellus; test: activity evaluated by its ability to inhibit the electrically induced twitch contraction in guinea pig ileum, which is reversed by naloxone (300 nM)(P < 0.001); type: functional; outline: as §1
# Cavia porcellus [17] = species on record: Cavia porcellus; test: Relative potency expressed as the percentage of the pD2 value against that of morphine; no effect; type: functional
# Cavia porcellus [18] = species on record: Cavia porcellus; test: Relative inhibitory activity expressed as the percentage of the maximum inhibition by the compound against that of morphine; no effect; type: functional
# Cavia porcellus [19] = species on record: Cavia porcellus; test: activity evaluated by its ability to inhibit the electrically induced twitch contraction in guinea pig ileum, which is reversed by naloxone (300 nM); no effect; type: functional; outline: as §1
# Cavia porcellus [20] = species on record: Cavia porcellus; test: % maximum inhibition is elicited when the response reaches plateau, calculated regarding electrically induced contraction in guinea pig ileum as 100%; no effect; type: functional; outline: as §1
# Cavia porcellus [21] = species on record: Cavia porcellus; test: activity evaluated by its ability to inhibit the electrically induced twitch contraction in guinea pig ileum, which is reversed by naloxone (300 nM) (P < 0.001); type: functional; outline: as §1
# Cavia porcellus [22] = species on record: Cavia porcellus; test: % inhibition of twitch contraction at 0.1 uM in electrically stimulated guinea pig ileum preparation; type: functional; outline: as §1
# Cavia porcellus [23] = species on record: Cavia porcellus; test: % maximum inhibition is elicited when the response reaches plateau, calculated regarding electrically induced contraction in guinea pig ileum as 100%(P < 0.001); type: functional; outline: as §1
# Cavia porcellus [24] = species on record: Cavia porcellus; test: Effect of Corynantheidine (10 uM) on twitch contraction inhibited by Atropine (0.1 uM) in guinea pig; type: functional
# Cavia porcellus [25] = species on record: Cavia porcellus; test: Effect of Corynantheidine (1 uM) on twitch contraction inhibited by morphine (1 uM) in guinea pig (P<0.05); type: functional
# Cavia porcellus [26] = species on record: Cavia porcellus; test: Effect of Corynantheidine (1 uM) on twitch contraction inhibited by Verapamil (3 uM) in guinea pig; type: functional
# Cavia porcellus [27] = species on record: Cavia porcellus; test: Effect of Corynantheidine (10 uM) on twitch contraction inhibited by Verapamil (3 uM) in guinea pig; type: functional
# Cavia porcellus [28] = species on record: Cavia porcellus; test: Effect of Corynantheidine (1 uM) on twitch contraction inhibited by Atropine (0.1 uM) in guinea pig; type: functional
# Cavia porcellus [29] = species on record: Cavia porcellus; test: Effect of Corynantheidine (10 uM) on twitch contraction inhibited by morphine (1 uM) in guinea pig (P<0.001); type: functional
# Cavia porcellus [30] = species on record: Cavia porcellus; test: % maximum inhibition is elicited when the response reaches plateau, calculated regarding electrically induced contraction in guinea pig ileum as 100% (P<0.001); type: functional; outline: as §1
# Cavia porcellus [31] = species on record: Cavia porcellus; test: % inhibition of twitch contraction at 3 uM in electrically stimulated guinea pig ileum preparation by; type: functional; outline: as §1
# Sequence of Kappa-type opioid receptor (P41144 whole entry): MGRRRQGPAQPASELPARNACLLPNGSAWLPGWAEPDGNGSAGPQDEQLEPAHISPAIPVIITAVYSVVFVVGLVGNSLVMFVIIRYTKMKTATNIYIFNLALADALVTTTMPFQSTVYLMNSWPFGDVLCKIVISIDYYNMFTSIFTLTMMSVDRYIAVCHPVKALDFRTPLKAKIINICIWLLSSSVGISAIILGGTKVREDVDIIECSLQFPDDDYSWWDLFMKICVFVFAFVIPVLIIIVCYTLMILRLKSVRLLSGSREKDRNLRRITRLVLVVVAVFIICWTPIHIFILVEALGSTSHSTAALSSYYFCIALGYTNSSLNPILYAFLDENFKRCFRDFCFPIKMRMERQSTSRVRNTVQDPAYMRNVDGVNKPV
# Sequence of Mu-type opioid receptor (P97266 whole entry): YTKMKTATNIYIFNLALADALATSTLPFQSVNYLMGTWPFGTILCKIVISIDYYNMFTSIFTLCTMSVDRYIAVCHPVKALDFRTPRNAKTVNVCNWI
# Sequence of Mu-type opioid receptor (Cavia porcellus) (P97266 whole entry): as above
structure (smiles),measurement,setting,value
CN1CC[C@]23c4c5ccc(O)c4O[C@H]2[C@@H](O)C=C[C@H]3[C@H]1C5 [MORPHINE],Contraction,Cavia porcellus [1],27.4%
same,Inhibition,Cavia porcellus [2],100%
same,Inhibition,Cavia porcellus [3],87.2%
CC[C@@H]1CN2CCc3c([nH]c4cccc(O)c34)[C@@H]2C[C@@H]1/C(=C\OC)C(=O)OC,Inhibition,Cavia porcellus [2],57%
same,Ki,Mu-type opioid receptor,12 nM
same,Relative affinity,[4],< 0.1%
same,Relative affinity,[5],99.6%
same,Relative potency,Cavia porcellus [6],41%
same,pD2,Cavia porcellus [7],6.78
same,Inhibition,Cavia porcellus [8],49.4%
same,Ki,[9],2950 nM
CC[C@@H]1CN2CCc3c([nH]c4cccc(OC)c34)[C@@H]2C[C@@H]1/C(=C\OC)C(=O)OC,Inhibition,Cavia porcellus [2],95%
same,Ki,Mu-type opioid receptor,7.24 nM
same,Inhibition,Cavia porcellus [3],83.1%
same,Relative affinity,[4],10.7%
same,Relative affinity,[5],88.7%
same,Relative potency,Cavia porcellus [6],26%
same,Ki,[9],1100 nM
same,pD2,Cavia porcellus [10],6.59
CC[C@@H]1CN2CCc3c([nH]c4cccc(OC(C)C)c34)[C@@H]2C[C@@H]1/C(=C\OC)C(=O)OC,NS,Cavia porcellus [11],non specific
same,NS,Cavia porcellus [12],non specific
same,NS,Cavia porcellus [13],non specific
same,NS,Cavia porcellus [14],non specific
CC[C@@H]1C[N+]2([O-])CCc3c([nH]c4cccc(OC)c34)[C@@H]2C[C@@H]1/C(=C\OC)C(=O)OC (stereo partly specified),Inhibition,Cavia porcellus [3],-123.5%
CC[C@@H]1CN2CC[C@@]3(OC)C(=Nc4cccc(OC)c43)[C@@H]2C[C@@H]1/C(=C\OC)C(=O)OC,Inhibition,Cavia porcellus [2],70%
same,Inhibition,Cavia porcellus [15],60.9%
same,Relative potency,Cavia porcellus [6],19%
same,pD2,Cavia porcellus [16],6.45
CC[C@@H]1CN2CCc3c([nH]c4cccc(OC)c34)[C@H]2C[C@@H]1/C(=C/OC)C(=O)OC,Inhibition,Cavia porcellus [2],101%
same,Inhibition,Cavia porcellus [3],85.9%
same,Relative potency,Cavia porcellus [6],2%
same,pD2,Cavia porcellus [16],5.4
CC[C@@H]1CN2CCc3c([nH]c4cccc(OCOC)c34)[C@@H]2C[C@@H]1/C(=C\OC)C(=O)OC,NE,Cavia porcellus [17],inactive
same,NE,Cavia porcellus [18],inactive
same,NE,Cavia porcellus [19],inactive
same,NE,Cavia porcellus [20],inactive
CC[C@@H]1CN2CCc3c([nH]c4cccc(OC(C)=O)c34)[C@@H]2C[C@@H]1/C(=C\OC)C(=O)OC,Inhibition,Cavia porcellus [2],38%
same,Relative potency,Cavia porcellus [6],2%
same,pD2,Cavia porcellus [7],5.39
same,Inhibition,Cavia porcellus [8],33.2%
CCOc1cccc2[nH]c3c(c12)CCN1C[C@@H](CC)[C@@H](/C(=C\OC)C(=O)OC)C[C@@H]31,NS,Cavia porcellus [11],non specific
same,NS,Cavia porcellus [12],non specific
same,NS,Cavia porcellus [13],non specific
same,NS,Cavia porcellus [14],non specific
CC[C@@H]1CN2CC[C@]3(Nc4cccc(OC)c4C3=O)[C@@H]2C[C@@H]1/C(=C\OC)C(=O)OC,Inhibition,Cavia porcellus [2],96%
same,Ki,Mu-type opioid receptor,0.0871 nM
same,Inhibition,Cavia porcellus [3],83.5%
same,Relative affinity,[4],2.8%
same,Relative affinity,[5],97.1%
same,Relative potency,Cavia porcellus [6],3467%
same,pD2,Cavia porcellus [21],8.71
same,Ki,[9],79.4 nM
CN1[C@@H]2CC[C@H]1C[C@@H](OC(=O)C(CO)c1ccccc1)C2 (stereo partly specified) [ATROPINE],Contraction,Cavia porcellus [22],3.9%
CC[C@@H]1CN2CC[C@@]3(OC(C)=O)C(=Nc4cccc(OC)c43)[C@@H]2C[C@@H]1/C(=C\OC)C(=O)OC,Inhibition,Cavia porcellus [2],15%
same,Relative potency,Cavia porcellus [6],21%
same,Inhibition,Cavia porcellus [8],13.4%
same,pD2,Cavia porcellus [10],6.5
CCO[C@]12CCN3C[C@@H](CC)[C@@H](/C(=C\OC)C(=O)OC)C[C@H]3C1=Nc1cccc(OC)c12,Inhibition,Cavia porcellus [2],26%
same,Relative potency,Cavia porcellus [6],1%
same,Inhibition,Cavia porcellus [23],22.9%
same,pD2,Cavia porcellus [16],5.29
CC[C@@H]1CN2CCc3c([nH]c4ccccc34)[C@@H]2C[C@@H]1/C(=C\OC)C(=O)OC [CORYNANRHEIDINE],Inhibition,Cavia porcellus [2],-21%
same,Ki,Mu-type opioid receptor,72.4 nM
same,Contraction,Cavia porcellus [24],6.3%
same,Relative affinity,[4],1%
same,Contraction,Cavia porcellus [25],43%
same,Relative affinity,[5],95.8%
same,Contraction,Cavia porcellus [26],7%
same,Contraction,Cavia porcellus [27],13.2%
same,Contraction,Cavia porcellus [28],5.7%
same,Contraction,Cavia porcellus [29],109.2%
same,Inhibition,Cavia porcellus [30],-18.1%
same,Ki,[9],2570 nM
CC[C@@H]1CN2CC[C@@]3(O)C(=Nc4cccc(OC)c43)[C@@H]2C[C@@H]1/C(=C\OC)C(=O)OC,Inhibition,Cavia porcellus [2],99%
same,Ki,Mu-type opioid receptor,13.5 nM
same,Inhibition,Cavia porcellus [3],86.3%
same,Relative affinity,[4],6.6%
same,Relative affinity,[5],83.3%
same,Relative potency,Cavia porcellus [6],1071%
same,pD2,Cavia porcellus [21],8.2
same,Ki,[9],123 nM
CC[C@@H]1CN2CC3=C(O)C4C(OC)=CC=CC4N=C3[C@@H]2C[C@@H]1/C(=C\OC)C(=O)OC (stereo partly specified),Inhibition,Cavia porcellus [2],85%
same,Inhibition,Cavia porcellus [3],74.1%
same,Relative potency,Cavia porcellus [6],34%
same,pD2,Cavia porcellus [16],6.7
COc1ccc(CCN(C)CCCC(C#N)(c2ccc(OC)c(OC)c2)C(C)C)cc1OC (stereo unspecified),Contraction,Cavia porcellus [31],6.8%
